Compound activity: PubChem, several laboratories
PKA-R2B activ: activators of human PKA-R2B complex. PKA-R2B holoenzyme dissociation, Cy5-IP20 fluorescence polarization; R2B truncated from residue 108, S112A mutant; 0% DMSO only, 100% 113 µM cGMP. activation, % at 11.4 µM. 340,000 compounds, 0.079% hits. AID 504700;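 active means activation above a cutoff set at the mean over all compounds plus 3 SD, cut at about 18% in these data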;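 further: higher means more holoenzyme dissociation and a rise in polarization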
Target sequence (P31323 whole entry, looked up, other chains not shown, the tested form may be a part): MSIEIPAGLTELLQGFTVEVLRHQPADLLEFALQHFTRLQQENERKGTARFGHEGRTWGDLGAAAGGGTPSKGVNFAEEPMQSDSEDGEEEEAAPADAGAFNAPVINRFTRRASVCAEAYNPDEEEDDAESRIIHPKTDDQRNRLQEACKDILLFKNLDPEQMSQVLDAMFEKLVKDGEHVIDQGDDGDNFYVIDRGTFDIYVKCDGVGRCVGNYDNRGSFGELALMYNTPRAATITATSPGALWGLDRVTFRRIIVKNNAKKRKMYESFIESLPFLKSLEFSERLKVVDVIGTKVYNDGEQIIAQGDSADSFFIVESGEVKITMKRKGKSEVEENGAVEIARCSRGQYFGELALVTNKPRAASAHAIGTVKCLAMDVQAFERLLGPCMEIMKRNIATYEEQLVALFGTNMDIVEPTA
Rin1-Abl PPI inh: inhibitors of human Rin1-Abl protein interaction; inhibition, % at 7.35 µM; 360,000 compounds, 0.4% hits; TR-FRET Rin1/Abl binding, biochemical; P00519+Q13671; in the data active means inhibition above about 5%, passing the limit was not always enough
UCH37 inh: blocks the human deubiquitinase UCH37; inhibition, % (test concentration not listed); 330,000 compounds, 0.33% hits; purified proteasome/UCH37, Ub-AMC cleavage fluorescence; Q9Y5K5;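 active means mean inhibition over replicate wells above about 20%, limit read from the data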;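 further: 0% = compound-free wells with enzyme and 100% = wells lacking proteasome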
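assay system = human UCH37 enzyme supplied as purified proteasome complex | amount = proteasome at 0.15 nM in the dispensed enzyme solution | schedule = 30 min compound-proteasome preincubation then 25 min substrate reaction, room temperature | measured by = fluorescence, ex 355 nm, em 460 nm | benchmarks = no-proteasome wells (full inhibition) and compound-free wells (no inhibition)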
PKA-R1A activ: PKA-R1A complex activation. P00514+P68181. PKA-R1A dissociation, Cy5-IP20 fluorescence polarization; scaled: DMSO 0%, 113 µM cGMP 100%. activation, % at 11.4 µM. 340,000 compounds, 0.083% hits;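 active means percent activation above the mean of all tested compounds plus 3 SD, cut at about 19% in these data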;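 further: higher means more PKAc released from R1A so a rise in polarization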
UCH37 confirm: UCH37 Ub-AMC cleavage inhibition, confirmed | shares compounds with UCH37 inh | Proteasome-bound UCH37, Ub-AMC cleavage fluorescence | inhibition, % at 20 µM | 480 compounds, 27% hits | AID 624100;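 active means average inhibition over replicates above about 50%, so the earlier screening hit is confirmed, limit read from the data; inactive means the rest, counted as false positives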;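 further: based on cleavage rate fitted by regression over a 30 min kinetic read; 0% = proteasome plus Ub-AMC and 100% = Ub-AMC without proteasome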
The depositor's hits bear a star; / = no result shown. This is a sample that favours compounds with a hit; in the whole collection about 0.79% have one here.

SMILES | PKA-R2B activ | Rin1-Abl PPI inh | UCH37 inh | PKA-R1A activ | UCH37 confirm
COC(=O)c1cc(C)nc2c1C(=O)C(=O)C=C2N1CCOCC1 | -6 | -1 | 100* | -14 | 100*
CCOC(=O)c1c(C)oc2c1C(=O)c1ccccc1C2=O | -10 | 3 | 28* | -4 | 29
Cc1ccc(NC2=CC(=O)C(=O)c3ccccc32)cc1 | -14 | -10 | 46* | 2 | 55*
O=C(O)c1ccc(NC2=C(N3CCOCC3)C(=O)c3ccccc3C2=O)cc1 | -3 | -1 | 34* | -1 | 18
NC(=O)CC(NC(=O)Cc1ccc(Br)cc1)c1ccc(NCCOc2ccccc2)c([N+](=O)[O-])c1 (stereo not given) | -3 | -2 | 36* | -4 | 15
CC(OC(=O)c1ccc([N+](=O)[O-])s1)C(=O)Nc1ncc(Cl)cc1Cl (stereo not given) | -2 | -1 | 58* | -3 | 4
CCN(CC)C(=O)c1ccc(/C=C/c2c[nH]c3ccccc23)[n+](C)c1 | -3 | -65 | 29* | 6 | 33
CC(C)[C@H](NC(=O)OCc1ccccc1)C(=O)OCC(=O)Nc1c(F)cccc1F | -13 | 1 | / | 1 | /
O=C(COC(=O)c1ccc([N+](=O)[O-])s1)NNC(=O)c1ccccc1 | 2 | 0 | 80* | -7 | 19
CN(CC(=O)Nc1ccccc1Cl)C(=O)COC(=O)c1ccc([N+](=O)[O-])s1 | -11 | 3 | 76* | -5 | 13
CC(=O)c1ccc(NC2=C(N3CCOCC3)C(=O)c3ccccc3C2=O)cc1 | -10 | 5 | 32* | -9 | 51*
N#Cc1c(N2CCCC2)nc(N)c2c(N)nc(N3CCCC3)cc12 | 10 | -10 | 31* | -8 | 1
CCCCCCn1cc(C(=O)O)c(=O)c2cc(F)c(N3CCN(C)CC3)cc21 | -9 | 2 | -47 | 3 | /
COc1ccc(N(C(=O)c2ccc(Cl)cc2)C2=CC3CCC(C2)N3C)cc1 (stereo not given) | 5 | -3 | 42* | 4 | 0
COc1cccc(Nc2ncc(C#N)c(N)n2)c1 | / | -2 | 1 | / | /
Cc1c(C(=O)N2CCCCCC2)c(S(=O)(=O)Nc2cccc(F)c2)c(C)n1C | -2 | -1 | 2 | -4 | /
CCOC(=O)C1=C(COC(=O)c2ccc([N+](=O)[O-])s2)NC(=O)NC1C (stereo not given) | 5 | 4 | 83* | 8 | 27
CSc1nc(Oc2ccc(Cl)cc2)c2sccc2n1 | 0 | -1 | 36* | 11 | 16
CCc1ccc(S(=O)(=O)N2CC(=O)Nc3ccccc32)cc1 | 1 | 2 | 2 | 5 | /
O=C1CCCC2=C1C(c1ccco1)Nc1ccc3ccccc3c12 (stereo not given) | -7 | 0 | / | 1 | /
O=C(COCc1cc(-c2ccc3c(c2)OCO3)on1)Nc1cccnc1Cl | 6 | 3 | -7 | 4 | /
COc1ccc(OC)c(NC(=O)C2CCCCC2)c1 | 3 | 3 | 0 | -15 | /
Oc1ccc(/C=N/Nc2ccc3ccccc3c2)c(O)c1 | 0 | -2 | / | -15 | /
Cc1cc(Nc2ccc(N(C)C)cc2)n2ncnc2n1 | -8 | -1 | 5 | 0 | /
Cc1ccc(C)c(N2CCN(C(=O)CN3C(=O)c4ccccc4C3=O)CC2)c1 | -4 | -4 | 1 | 0 | /
SMILES | PKA-R2B activ | Rin1-Abl PPI inh | UCH37 inh | PKA-R1A activ | UCH37 confirm
O=C1c2ccccc2C(=O)c2[nH]c(=O)[nH]c21 | 8 | -10 | 41* | 4 | 48
COc1cccc(C(=O)Nc2ccccc2)c1 | 7 | -1 | 1 | -4 | /
O=c1[nH]cncc1OCc1ccccc1 | 9 | -1 | / | -4 | /
CSc1ccc(CCNC(=O)C2CCCN(c3nn4c(=O)cc(C)nc4s3)C2)cc1 (stereo not given) | -6 | 5 | -1 | -5 | /
C=C(C)C1CCC(C)=C1CC(C)(C)C=Nn1cnnc1 (stereo not given) | / | / | 42* | / | 58*
COc1ccccc1N(C(C)=O)C1=C(Cl)C(=O)c2ccccc2C1=O | 0 | 1 | / | 0 | /
CC(NC(=O)COC(=O)c1ccc([N+](=O)[O-])s1)c1ccccc1 (stereo not given) | -5 | -2 | 33* | -9 | 12
CCCCCc1ccc(OCCOCCn2c[n+](C)c3ccccc32)c(CCCCC)c1 | -7 | 1 | 33* | -5 | 57*
COc1cc2ccc(=O)oc2c(O)c1OCC=C(C)C | 2 | 0 | -11 | -1 | /
CS(=O)(=O)c1ccc(S(=O)CC(=O)OCc2ccccc2)c([N+](=O)[O-])c1 (stereo not given) | -12 | 0 | 44* | -12 | 22
C/C(CC(=O)Nc1ccc2ccccc2c1)=N\NC(=O)c1cnccn1 | 3 | -1 | / | -1 | /
COc1ccc(C2/C(=C(\O)c3ccc(OC)c(Cl)c3)C(=O)C(=O)N2CCN(C)C)cc1 (stereo not given) | 0 | 3 | 34* | 2 | 14
COc1cc2c3c(c1OC)C1(C=CC(=O)C=C1)CC3N(C(=O)c1ccccc1)CC2 (stereo not given) | 8 | 0 | 3 | 8 | /
NC(=O)C1CCN(C2=C(NS(=O)(=O)c3ccc(Cl)cc3)C(=O)c3ccccc3C2=O)CC1 | -15 | -4 | 33* | -15 | 30
COc1cc(OC)c(OC)cc1/C=C1\Oc2cc(OCC(=O)N3Cc4ccccc4C[C@H]3C(=O)O)ccc2C1=O | -5 | -7 | 27* | -17 | 18
COc1ccc(N=Nc2ccc(O)c3ncccc23)cc1 | -13 | 0 | 7 | 2 | /
O=C(NCCC1=CCCCC1)C1COc2ccccc2O1 (stereo not given) | -3 | 2 | 47* | -5 | 67*
O=C(c1ccccc1Cl)N1CCc2ccccc2C1 | -10 | 3 | 3 | -11 | /
Cn1c(=O)c2c(nc(NCc3ccco3)n2Cc2ccc(Cl)cc2Cl)n(C)c1=O | 5 | -1 | 3 | 2 | /
Oc1ccc2ccccc2c1N=Nc1ccccc1F | -4 | -1 | 2 | -6 | /
COc1ccc(CN2CCN(C(=O)c3ccco3)CC2)cc1OCc1ccccc1 | 3 | 2 | 1 | -7 | /
CC(=O)N(C1=C(N)C(=O)c2ccccc2C1=O)C(C)C | -6 | -1 | 26* | 9 | 20
O=c1cc(-c2ccco2)nc(-c2cccs2)o1 | -3 | 0 | 43* | 6 | 19
CC(=O)NNc1nc(-c2ccc(NC(C)=O)cc2)cs1 | -4 | 3 | 37* | -5 | -22
Cc1nc(Cl)sc1C(=O)Nc1ccc(Cl)cc1 | -4 | 1 | 0 | -6 | /
